# Results taken from ChEMBL document CHEMBL1240524, “A focused library of protein tyrosine phosphatase inhibitors” (J Med Chem, 2010).
# Key:
# [1] = target: Secreted effector protein (Yersinia pestis, UniProt O68720); test: Inhibition of Yersinia pestis YOpH
# Method in brief: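 Phosphatase activity was read at 25 °C with p-NPP at its Km (1.7 mM). The buffer was 50 mM 3,3-dimethylglutarate pH 7.0 with 50 mM NaCl, 1 mM EDTA and 10% DMSO. Initial rates came from hydrolysis at 420 nm, 30 to 150 s after mixing. Percent inhibition was measured and IC50 values were calculated from it.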
# [2] = target: T1, Tyrosine-protein phosphatase non-receptor type 1 (Homo sapiens, UniProt P18031); test: Inhibition of PTP1B
# T1 sequence (P18031 whole entry): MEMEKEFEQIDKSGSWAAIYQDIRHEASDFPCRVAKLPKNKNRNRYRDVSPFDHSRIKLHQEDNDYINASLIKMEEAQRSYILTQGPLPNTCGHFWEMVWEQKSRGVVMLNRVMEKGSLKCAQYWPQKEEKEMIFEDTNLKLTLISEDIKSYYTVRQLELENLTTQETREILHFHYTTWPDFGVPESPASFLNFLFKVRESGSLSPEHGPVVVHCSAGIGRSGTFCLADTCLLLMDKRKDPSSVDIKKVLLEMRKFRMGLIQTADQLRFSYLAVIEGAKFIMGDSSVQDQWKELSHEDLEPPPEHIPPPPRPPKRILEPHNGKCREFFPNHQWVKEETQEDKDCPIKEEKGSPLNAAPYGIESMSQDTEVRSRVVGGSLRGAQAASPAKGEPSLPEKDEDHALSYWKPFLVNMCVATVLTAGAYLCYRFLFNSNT
# Method in brief: (§1)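 Medium: 10% DMSO, 1 mM EDTA, 50 mM NaCl, 50 mM 3,3-dimethylglutarate, pH 7.0. Initial rates taken as absorbance at 420 nm from 30 to 150 s after mixing. IC50 derived from percent inhibition.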
# [3] = target: T2, Tyrosine-protein phosphatase non-receptor type 7 (Homo sapiens, UniProt P35236); test: Inhibition of HePTP
# T2 sequence (P35236 whole entry): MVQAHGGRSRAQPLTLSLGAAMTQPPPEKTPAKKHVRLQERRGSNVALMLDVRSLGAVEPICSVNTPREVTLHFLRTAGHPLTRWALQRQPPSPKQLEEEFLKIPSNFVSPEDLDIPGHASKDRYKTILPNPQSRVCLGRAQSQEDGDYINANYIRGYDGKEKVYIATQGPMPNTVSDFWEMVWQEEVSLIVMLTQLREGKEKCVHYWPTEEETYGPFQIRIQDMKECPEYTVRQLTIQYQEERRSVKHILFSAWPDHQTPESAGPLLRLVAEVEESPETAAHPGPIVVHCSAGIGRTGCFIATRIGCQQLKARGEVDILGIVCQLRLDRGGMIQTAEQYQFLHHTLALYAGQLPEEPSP
# Method in brief: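 HePTP assayed with 4-methylumbelliferyl phosphate at 174 μM (its measured Km) at 25 °C in 10% DMSO, 1 mM EDTA, 50 mM NaCl, 50 mM 3,3-dimethylglutarate, pH 7.0. Initial rates read as fluorescence (ex 340, em 460 nm) from 0 to 150 s after mixing. IC50 derived from percent inhibition.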
# [4] = target: T3, Tyrosine-protein phosphatase non-receptor type 2 (Homo sapiens, UniProt P17706); test: Inhibition of TCPTP; method in brief: as §1
# T3 sequence (P17706 whole entry): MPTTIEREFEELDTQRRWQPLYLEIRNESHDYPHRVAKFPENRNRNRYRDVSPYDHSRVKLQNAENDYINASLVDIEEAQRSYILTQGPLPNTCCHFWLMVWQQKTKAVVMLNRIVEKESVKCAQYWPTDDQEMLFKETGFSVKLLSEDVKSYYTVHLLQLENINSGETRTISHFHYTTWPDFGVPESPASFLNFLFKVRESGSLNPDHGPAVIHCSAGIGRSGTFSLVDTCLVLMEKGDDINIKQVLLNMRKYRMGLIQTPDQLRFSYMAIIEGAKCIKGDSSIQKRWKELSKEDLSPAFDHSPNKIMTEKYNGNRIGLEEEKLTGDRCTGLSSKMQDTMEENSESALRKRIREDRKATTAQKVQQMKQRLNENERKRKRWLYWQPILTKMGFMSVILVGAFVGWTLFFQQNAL
# [5] = Selectivity ratio of IC50 for TCPTP to IC50 for PTP1B
# Secreted effector protein, sequence (O68720 whole entry): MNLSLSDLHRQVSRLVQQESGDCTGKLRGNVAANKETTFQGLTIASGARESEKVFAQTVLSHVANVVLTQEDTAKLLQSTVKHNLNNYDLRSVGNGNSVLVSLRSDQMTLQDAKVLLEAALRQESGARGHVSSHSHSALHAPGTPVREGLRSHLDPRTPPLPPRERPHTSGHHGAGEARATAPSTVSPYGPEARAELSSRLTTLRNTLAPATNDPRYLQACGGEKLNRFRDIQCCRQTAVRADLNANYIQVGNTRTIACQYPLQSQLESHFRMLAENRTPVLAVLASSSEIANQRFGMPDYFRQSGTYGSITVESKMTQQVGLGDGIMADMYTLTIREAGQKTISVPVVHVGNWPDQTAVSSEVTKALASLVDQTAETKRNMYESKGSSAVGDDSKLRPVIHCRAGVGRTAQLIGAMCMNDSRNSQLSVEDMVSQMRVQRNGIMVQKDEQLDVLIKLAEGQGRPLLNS
Structure (SMILES),IC50 [1] [nM],IC50 [2] [nM],IC50 [3] [nM],IC50 [4] [nM],Ratio IC50 [5]
N#Cc1ccc(Oc2ccc(NC(=O)c3cc(COc4ccc(C(=O)C(=O)O)cc4)ccc3COc3ccc(C(=O)C(=O)O)cc3)cc2)cc1,1300,,,,
Cc1ccccc1Oc1ccc(NC(=O)c2cc(COc3ccc(C(=O)C(=O)O)cc3)ccc2COc2ccc(C(=O)C(=O)O)cc2)cc1,230,,,,
O=C(O)C(=O)c1ccc(OCc2ccc(COc3ccc(C(=O)C(=O)O)cc3)c(C(=O)Nc3cccc(OCc4ccccc4)c3)c2)cc1,100,,,,
Cc1ccc(Oc2ccc(NC(=O)c3cc(COc4ccc(C(=O)C(=O)O)cc4)ccc3COc3ccc(C(=O)C(=O)O)cc3)cc2)cc1,190,,,,
O=C(O)C(=O)c1ccc(OCc2ccc(COc3ccc(C(=O)C(=O)O)cc3)c(C(=O)Nc3ccc(Oc4ccc(F)cc4)cc3)c2)cc1,110,,,,
O=C(O)C(=O)c1ccc(OCc2ccc(COc3ccc(C(=O)C(=O)O)cc3)c(C(=O)Nc3ccc(Oc4ccc(Cl)c(Cl)c4)cc3)c2)cc1,210,,,,
COc1ccc(Oc2ccc(NC(=O)c3cc(COc4ccc(C(=O)C(=O)O)cc4)ccc3COc3ccc(C(=O)C(=O)O)cc3)cc2)cc1,1100,,,,
CCCCCCc1ccc(Oc2ccc(NC(=O)c3cc(COc4ccc(C(=O)C(=O)O)cc4)ccc3COc3ccc(C(=O)C(=O)O)cc3)cc2)cc1,90,1200,28000,2300,
O=C(O)C(=O)c1ccc(OCc2ccc(COc3ccc(C(=O)C(=O)O)cc3)c(C(=O)Nc3ccc(Oc4ccc(-c5ccccc5)cc4)cc3)c2)cc1,30,220,21000,6500,
CCCCc1ccc(Oc2ccc(NC(=O)c3cc(COc4ccc(C(=O)C(=O)O)cc4)ccc3COc3ccc(C(=O)C(=O)O)cc3)cc2)cc1,200,,,,
O=C(O)C(=O)c1ccc(OCc2ccc(COc3ccc(C(=O)C(=O)O)cc3)c(C(=O)Nc3ccc(Oc4ccccc4)cc3)c2)cc1,240,,,,< 2
O=C(O)C(=O)c1ccc(OCc2ccc(COc3ccc(C(=O)C(=O)O)cc3)c(C(=O)Nc3ccc(Oc4ccc(SC(F)(F)F)cc4)cc3)c2)cc1,50,1600,53000,4000,
CSc1ccc(Oc2ccc(NC(=O)c3cc(COc4ccc(C(=O)C(=O)O)cc4)ccc3COc3ccc(C(=O)C(=O)O)cc3)cc2)cc1,110,,,,
CCc1ccc(Oc2ccc(NC(=O)c3cc(COc4ccc(C(=O)C(=O)O)cc4)ccc3COc3ccc(C(=O)C(=O)O)cc3)cc2)cc1,70,490,52000,3500,
O=C(O)C(=O)c1ccc(OCc2ccc(COc3ccc(C(=O)C(=O)O)cc3)c(C(=O)Nc3ccc(Oc4ccc(F)cc4F)cc3)c2)cc1,910,,,,
CC(C)c1ccc(Oc2ccc(NC(=O)c3cc(COc4ccc(C(=O)C(=O)O)cc4)ccc3COc3ccc(C(=O)C(=O)O)cc3)cc2)cc1,800,,,,
O=C(O)C(=O)c1ccc(OCc2ccc(COc3ccc(C(=O)C(=O)O)cc3)c(C(=O)Nc3ccc(Oc4cccc(F)c4)cc3)c2)cc1,220,,,,
